Shown are actives, neighbours in structure and some others; about 2.2% of the full set was active somewhere.
FN deposit inh: inhibitors of fibronectin matrix deposition, primary screen, AH1F cells, Alexa488-fibronectin fluorescence, plate reader | AH1F fibroblasts, overnight | inhibition, % at 12.6 µM | 0.086% of 350,000 active | AID 743247, 2014;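 active = mean inhibition across replicates of 30% or more, regardless of how many single replicates reach that level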;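 also: positive control wells lacked labelled fibronectin entirely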
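Measured by – fluorescence 485/525 nm · System – AH1F fibroblast monolayer, labelled fibronectin deposition · Amount – 10000 cells per well · Buffer or medium – serum-reduced DMEM (2% serum) · Doses – single dose, pinned · Also added – fluorescent fibronectin at 24 nM final · Schedule – 1 h cell attachment, overnight exposure to compound and label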
PGC1a acetyl inh: inhibitors of PGC1a acetylation signal, primary screen, cell-based, U2OS, AlphaScreen, inhibitor mode. inhibition, % at 15.6 µM. AlphaScreen anti-acetyl-lysine; with virally co-expressed GCN5 acetyltransferase. 0.17% of 350,000 active;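 active = every replicate shows inhibition of at least 40%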;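 also: 0% = neutral control wells and 100% = positive control wells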
ERAP1 inh: human ERAP1 aminopeptidase inhibitors, primary screen, biochemical, single point, plate reader; recombinant ERAP1, Leu-AMC fluorescence, 60 min; AID 652197, 2013; Endoplasmic reticulum aminopeptidase 1 (Homo sapiens), Q9NZ08; 0.15% of 340,000 active; inhibition, % at 10.7 µM;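 active = mean replicate inhibition of at least 30%, or all replicates individually reaching that 30% level; inactive = mean below 30% and not every replicate reaching it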;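 also: 0% = neutral control wells and 100% = L-leucinethiol positive control wells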
FGF22 binding: binders of human FGF22 protein, primary screen, FGF22 synaptogenesis inhibitor project, biophysical, thermal shift, single point; 1.5% of 340,000 active; recombinant FGF22 thermal shift, SYPRO orange fluorescence; percent of sucrose octasulfate shift, DMSO zero; activity (Tm shift, normalised), % at 9.99 µM; AID 651658, 2012;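 active = mean Tm shift, scaled 0 neutral to 100 positive control, at about 1.3% or above, every replicate too, limit read from the data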
SIRT5 inh: SIRT5 desuccinylase inhibitors, primary screen, biochemical, fluorescence imaging, single point, set 5. NAD-dependent protein deacylase sirtuin-5, mitochondrial (Homo sapiens), Q9NXA8. Purified SirT5, succinyl-peptide AMC, trypsin-coupled fluorescence. inhibition, % at 15 µM. 1.1% of 330,000 active. AID 652115, 2013; in the data active = inhibition above about 15%
* marks the source's active call; other numbers are inactive results; · = no result given.

SMILES	FN deposit inh	PGC1a acetyl inh	ERAP1 inh	FGF22 binding	SIRT5 inh
O=C(NCC[C@@H]1CC[C@H](NC(=O)C2CC2)[C@H](CO)O1)c1cc(Cl)cc(Cl)c1	·	-5	2	0	38*
CCC(=O)N(C)C[C@H]1Oc2ncc(C#Cc3ccncc3)cc2C(=O)N([C@H](C)CO)C[C@H]1C	5	3	76*	0	-5
N/C(=N\OC(=O)c1ccc(=O)n(Cc2ccc(Cl)cc2)c1)c1ccccn1	2	·	-4	0	-4
CCOc1cc(/C=N/NC(=O)c2cccnc2)ccc1OCC(=O)N(C)C	4	·	-4	44*	2
CCN(CC)C(=O)CSc1nc(-c2ccccc2)cc(=O)[nH]1	2	2	4	0	-3
CCOC(=O)C1=C(c2ccccc2)NC(=O)NC1c1ccc(O)c(OCC)c1 (stereo not given)	-3	6	-3	0	0
Cc1ccc(C(NC(=O)NN2CCN(C)CC2)C(Cl)Cl)cc1F (stereo not given)	4	·	-1	0	-1
Cc1[nH]c2ccccc2c1C1=CC(=O)C=CC1=O	22	-20	78*	0	-3
CCC/C=C/c1ccc(CN2C(C)C(=O)N(Cc3cn(CCC4OCCCO4)nn3)CCS2(=O)=O)cc1 (stereo not given)	1	·	6	0	22*
COCC(=O)N1[C@@H]2CN(C)c3ccccc3[C@@H]2[C@@H]1CO	-7	4	1	0	-2
CCNC(=S)N(CCN(C)C)Cc1cc2cc(OCC)ccc2[nH]c1=O	-7	2	-1	44*	-2
C[C@H]1CCCCO[C@H](CN(C)S(=O)(=O)c2cn(C)cn2)[C@@H](C)CN([C@@H](C)CO)C(=O)c2cc(NS(=O)(=O)c3ccc(F)cc3)ccc2O1	13	·	0	-1	6
O=C1O[C@@H](c2ccccc2)[C@@H](c2ccccc2)N2[C@@H](c3ccccc3OCCO)[C@]3(C(=O)Nc4ccc(C#CCCO)cc43)[C@@H](C(=O)O)[C@H]12	·	·	3	16*	2
C[C@@H]1CCCCO[C@H](CN(C)S(=O)(=O)c2ccccc2)[C@H](C)CN([C@@H](C)CO)C(=O)c2cc(NC(=O)NC3CCCCC3)ccc2O1	8	-3	1	0	9
COc1ccc2cc(CN(CC3CCCO3)S(=O)(=O)c3ccccc3)c(=O)[nH]c2c1 (stereo not given)	·	2	·	·	·
CCn1c(Cc2ccccc2)n[nH]c1=S	0	8	·	0	31*
COC(=O)c1ccc(CN2CC(=O)N3[C@H](CO)[C@H](c4ccc(-c5ccccc5F)cc4)[C@@H]3C2)cc1	·	6	2	·	0
COc1ccc(-c2nc(-c3ccccn3)ncc2S(C)(=O)=O)cc1	4	·	4	0	-3
COCC(=O)N(C)C[C@H]1Oc2ncc(-c3ccccc3C)cc2C(=O)N([C@@H](C)CO)C[C@H]1C	-5	3	-2	0	-2
COc1ccc(NC(=O)CCCN2C(=O)CCC2=O)cc1Cl	·	-4	·	·	·
C[C@@H]1CCCCO[C@H](CN(C)C(=O)Nc2cccc3ccccc23)[C@H](C)CN([C@H](C)CO)C(=O)c2cc(NS(=O)(=O)c3cn(C)cn3)ccc2O1	·	8	·	0	·
COc1ccc(S(=O)(=O)N(C)C[C@@H]2OCCCC[C@H](C)Oc3ccc(NS(=O)(=O)c4ccccc4)cc3C(=O)N([C@@H](C)CO)C[C@@H]2C)cc1	-3	-10	-1	0	6
CC1(C)CC(=O)c2c(-c3cccnc3)n[nH]c2C1	·	-3	-5	·	15*
O=C(CN1CCOCC1)N[C@@H]1CC[C@H](CCNC(=O)C2CCCCC2)O[C@H]1CO	-5	23	-3	0	15*
Cc1ccc(S(N)(=O)=O)c(C)c1N1CCCC1=O	4	·	1	44*	-4
SMILES	FN deposit inh	PGC1a acetyl inh	ERAP1 inh	FGF22 binding	SIRT5 inh
COc1ccc2c3c([nH]c2c1)[C@@H](CO)N(C(=O)c1cccnc1)CC31CN(Cc2cccnc2)C1	·	·	-1	0	·
Cc1ccc(S(=O)(=O)N[C@H]2CC[C@H](CCNC(=O)C3CCC3)O[C@H]2CO)cc1	·	3	-2	0	-4
O=c1c2ccccc2sn1-c1ccccc1	·	18	·	·	·
Cn1cc(CCNC(=O)CC2C(=O)NCCN2Cc2cccc(Oc3ccccc3)c2)cn1 (stereo not given)	9	·	-4	44*	0
CC(C)NC(=O)N1[C@@H]2c3ccc(-c4ccccc4F)c(=O)n3C[C@@H]2[C@@H](CO)[C@@H]1C(=O)NC1CCC1	·	·	-1	0	-14
O=C(NNc1ccccc1[N+](=O)[O-])Nc1ccc(Cl)c(Cl)c1	-1	·	1	0	16*
CCN1CCN(C(=O)CSc2nc(N)cc(N)n2)CC1	2	·	-1	44*	0
C[C@@H]1CN([C@@H](C)CO)C(=O)c2cc(NS(=O)(=O)c3ccc(Cl)cc3)ccc2O[C@@H]1CN(C)C(=O)NC1CCCCC1	-4	-8	0	0	1
CC1(C(=O)NS(=O)(=O)c2ccccc2Cl)CCN1C(=O)Cc1cccc2ccccc12 (stereo not given)	5	·	2	0	30*
CC(C)NC(=O)Nc1ccc2c(c1)CC(=O)N([C@@H](C)CO)C[C@H](C)[C@H](CN(C)S(=O)(=O)c1cccs1)O2	-14	4	1	0	3
COc1ccc(NC(=S)NCc2ccc3c(c2)OCO3)cc1	·	-22	-1	43*	-4
C[C@@H]1CN([C@H](C)CO)C(=O)c2c(c3ccccc3n2C)-c2ccccc2CO[C@@H]1CN(C)S(=O)(=O)c1ccc(C(F)(F)F)cc1	-3	-20	-1	0	32*
CCOC(=O)C1CCCN(C(=O)CSc2ccc(Br)cc2)C1 (stereo not given)	·	78*	·	·	·
C[C@H]1CN([C@@H](C)CO)C(=O)Cc2cc(N(C)C)ccc2O[C@@H]1CN(C)S(=O)(=O)c1cccs1	4	2	-1	·	-1
Cc1ccccc1-n1nnnc1SCC(N)=O	·	2	·	·	·
O=C(Cn1cnc2ccccc21)Nc1cccc([N+](=O)[O-])c1	0	·	1	0	-3
CN1CCN(S(=O)(=O)c2cccc(C(=O)N(C)CC(=O)Nc3ccc(F)c(F)c3F)c2)CC1	1	·	99*	0	-4
O=C(Nc1cc(F)ccc1F)N1CC(=O)N2[C@H](CO)[C@H](c3ccc(C#CC4CCCCC4)cc3)[C@@H]2C1	·	-3	-1	-1	17*
O=C(CCNc1n[nH]c(=O)[nH]c1=O)N/N=C/c1ccc(C(F)(F)F)cc1	-7	4	3	43*	-1
C[C@@H]1CN([C@@H](C)CO)C(=O)c2cc(NC(=O)Nc3ccc(F)cc3)ccc2O[C@@H]1CN(C)Cc1ccc(-c2ccccc2)cc1	7	-9	1	0	12

Source: PubChem (Broad Institute)
